Our source for the IC50 values is ChEMBL document CHEMBL1125234, “Novel pyrrolo[2,3-d]pyrimidine antifolates: synthesis and antitumor activities” (J Med Chem, 1991).

≈ marks a conversion by molar mass, not a printed value.

A short description of experiment [1]: In vitro growth inhibitory activity against KB human epidermoid carcinoma cells. In kind it is functional. The gist of the method: (§1)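 Cells seeded at 1 × 10^4 cells/mL in 96-well plates, MEM with 10% fetal calf serum, 37 °C, 5% CO₂, 24 h. Antifolate added in 10% MEM at final 0.15-80 ng/mL, then culture continued 72 h at 37 °C. Cell number estimated by MTT; IC50 taken as concentration giving 50% growth inhibition. Means ± SE of three experiments.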

The test system of the next experiment is A549. Kind of experiment: In vitro growth inhibitory activity against A549 human nonsmall cell lung carcinoma cells. In kind it is functional, cell-based. In short, it runs like this: as §1

Consider `CC(CCc1c[nH]c2nc(N)nc(N)c12)c1ccc(C(=O)N[C@H](CCC(=O)O)C(=O)O)cc1` (stereo not given in full), for which the IC50 in experiment [1] was determined as 0.59 ng/mL (≈ 1.3 nM); with A549 it was 2.3 ng/mL (≈ 5.06 nM).

As for `Nc1nc(N)c2c(n1)NCC2CCCc1ccc(C(=O)N[C@H](CCC(=O)O)C(=O)O)cc1` (stereo not given in full), the values for the IC50 (in experiment [1]; in the experiment on A549) were 0.49 ng/mL (≈ 1.11 nM) and 4.9 ng/mL (≈ 11.1 nM), respectively.

Turning to `CC(CCC1CNc2nc(N)nc(N)c21)c1ccc(C(=O)N[C@H](CCC(=O)O)C(=O)O)cc1` (stereo not given in full), the IC50 in experiment [1] is 0.3 ng/mL (≈ 0.657 nM); in the experiment with A549, 1.6 ng/mL (≈ 3.5 nM).

On to `Nc1nc(N)c2c(CCCc3ccc(C(=O)N[C@H](CCC(=O)O)C(=O)O)cc3)c[nH]c2n1`, for which the IC50 was 0.27 ng/mL (≈ 0.613 nM) in experiment [1] and 4.5 ng/mL (≈ 10.2 nM) in the experiment with A549.

Turning to `CN(Cc1cnc2nc(N)nc(N)c2n1)c1ccc(C(=O)N[C@@H](CCC(=O)O)C(=O)O)cc1` [METHOTREXATE], the IC50 in experiment [1] turned out to be 5.02 ng/mL (≈ 11 nM); in the experiment with A549, 35 ng/mL (≈ 77 nM).

A word on the IC50: it is the point on the concentration scale where inhibition reaches its midpoint. Read a low IC50 as higher potency.
